Source: PubChem BioAssay (several laboratories)
A selection: hits, their analogues and other compounds. The true share with any hit is near 1.5%.
Tb hexokinase: blocks Trypanosoma brucei hexokinase 1 activity | recombinant TbHK1, G6PDH-coupled NADH A340 | hit rate 0.11% among 220,000 | AID 1430 | inhibition, % at 10 µM;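 active = inhibition of 50% or more in the single-dose primary screen; inactive = inhibition below 50%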
Rad51 HR inh: Rad51 (human) homologous recombination inhibition; inhibition, % at 10 µM; Q06609; hRad51 DNA strand exchange, fluorescence dequenching; hit rate 0.085% among 200,000;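 active = inhibition above 40% at the single screening dose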
Target sequence (Q06609 whole entry, looked up): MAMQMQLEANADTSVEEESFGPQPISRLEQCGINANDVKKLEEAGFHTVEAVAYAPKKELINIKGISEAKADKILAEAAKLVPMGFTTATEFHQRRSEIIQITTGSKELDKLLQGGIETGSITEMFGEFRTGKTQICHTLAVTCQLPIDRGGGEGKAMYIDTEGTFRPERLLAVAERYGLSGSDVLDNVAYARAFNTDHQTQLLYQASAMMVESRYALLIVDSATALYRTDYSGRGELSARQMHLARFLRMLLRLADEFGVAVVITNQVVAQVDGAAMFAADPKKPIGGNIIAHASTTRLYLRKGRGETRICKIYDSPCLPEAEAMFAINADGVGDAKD
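System: hRad51 filaments on single-stranded DNA; reagent: Fluorescein- and BHQ1-tagged 47-mer duplex; compound dosing: one concentration, 10 µM final; timing: filaments 15 min 37 °C, then compound 30 min; measured by: fluorescein emission 520 nm, excitation 485 nm; benchmarks: per-plate controls and blanks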
b-catenin transl: beta-catenin nuclear translocation modulation. HeLa beta-catenin nuclear translocation, immunofluorescence imaging. nuclear translocation activity, % at 5 µM. hit rate 0.3% among 190,000. AID 1665;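 active = nuclear translocation activity above 50% at 5 µM, with a well cell count of 50 or more; inconclusive = wells under 50 cells across six images, flagged as toxic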;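 also: per-cell ratio of nuclear to cytoplasmic median beta-catenin stain intensity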
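Technique: fluorescence imaging of beta-catenin antibody stain plus DAPI / Material: human HeLa cell line / Incubation: compound treatment 24 h, 37°C, 5% CO2 / Read-out basis: % activation of per-cell nuclear versus cytoplasmic median beta-catenin signal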
Dynein transport: dynein cargo transport inhibition | z-score, hits read low | 3617.4 mouse cells, GR-EGFP nuclear translocation imaging; test concentration mostly 20 µM; stimulated with dexamethasone, 1 µM; stronger effect = lower value | hit rate 0.47% among 220,000;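 active = plate z-score of nuclear minus cytoplasmic receptor signal below a set negative limit, without overly bright fluorescence or cell loss, cut at about -3.5 in these data, passing the limit was not always enough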;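 also: z-score of nuclear minus cytoplasmic ring GR-EGFP intensity difference per well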
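medium = tetracycline-free induction medium containing charcoal-stripped FBS | probe or stimulus = dexamethasone, 1.0 µM final | timing = 48 h induction, then 1 h compound, then 30 min agonist, 37 °C | detection = automated 10x imaging of fixed Hoechst-stained cells | read-out basis = nuclear versus cytoplasmic GR-EGFP signal, averaged per well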
MT stabilize HCS: microtubule stabilizers in HeLa cells; HeLa tubulin immunostaining HCS, 24 h; share of cells brighter than vehicle mean+2SD; % tubulin-high responders, % at 10 µM; hit rate 0.83% among 200,000;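 active = plate Z-score above 3 for both tubulin-high and condensed-nucleus cell shares, with cell loss under 80%, at 10 µM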;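 also: anti alpha tubulin signal scored within the nucleus-defined area of each cell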
A number is an active result.

For O=C(N/N=C/c1c(-c2ccccc2)[nH]c2ccccc12)c1cccnc1 the results were Tb hexokinase inactive, b-catenin transl inactive, Dynein transport inactive and MT stabilize HCS 18.
Screening O=c1c2cc(-c3ccccc3)sc2ncn1-n1cccc1 returned Tb hexokinase inactive, Rad51 HR inh inactive, b-catenin transl inactive, Dynein transport inactive and MT stabilize HCS inactive.
`CSc1nc(N(C)NC(=O)c2ccc(Cl)cc2)c2ccccc2n1` gave Tb hexokinase inactive, Rad51 HR inh inactive, b-catenin transl inactive, Dynein transport inactive and MT stabilize HCS 19.
`Cc1ccc(C)c(-n2c3nc(=O)[nH]c(=O)c-3cc3cc([N+](=O)[O-])ccc32)c1` gave Tb hexokinase inactive, b-catenin transl 92.6, Dynein transport inactive and MT stabilize HCS inactive.
`O=c1[nH]c(CN2CCN(c3ccc(O)cc3)CC2)nc2scc(-c3ccc(Cl)cc3)c12` gave Tb hexokinase inactive, Rad51 HR inh inactive, b-catenin transl inactive, Dynein transport inactive and MT stabilize HCS 21.
`CCOC(=O)N/N=C/c1c(C)nn(-c2cccc(C(F)(F)F)c2)c1Cl` gave Tb hexokinase inactive, Rad51 HR inh inactive, b-catenin transl inactive, Dynein transport inactive and MT stabilize HCS 23.8.
For Cc1cc(C)n(S(=O)(=O)c2cc(Cl)ccc2Cl)n1 the results were Tb hexokinase inactive, Rad51 HR inh inactive, b-catenin transl inactive, Dynein transport inactive and MT stabilize HCS inactive.
Screening COc1ccc(-c2cc(C(F)F)n3ncc(C(=O)N4CCc5ccccc54)c3n2)cc1 returned Tb hexokinase inactive, Rad51 HR inh inactive, b-catenin transl inactive, Dynein transport inactive and MT stabilize HCS 26.
For NC(=O)CN1C(=O)C(O)(CC(=O)/C=C\c2ccc3c(c2)OCO3)c2ccccc21 (stereo unspecified) the results were Tb hexokinase inactive, Rad51 HR inh inactive, Dynein transport inactive and MT stabilize HCS inactive.
`COc1ccc(/C=N/NC(=O)c2[nH]c3ccc(Br)cc3c2-c2ccccc2)cc1` gave Tb hexokinase inactive, Rad51 HR inh inactive, b-catenin transl inactive, Dynein transport inactive and MT stabilize HCS 14.
For COc1ccc(-c2nnn(CC(=O)N(Cc3ccc(F)cc3)C(C(=O)NC3CCCC3)c3ccc(F)cc3)n2)cc1 (stereo unspecified) the results were Tb hexokinase inactive, Rad51 HR inh inactive, Dynein transport inactive and MT stabilize HCS inactive.
`CCOC(=O)Cc1c(C)nc2c(-c3ccccc3)c[nH]n2c1=O` gave Tb hexokinase inactive, b-catenin transl inactive, Dynein transport inactive and MT stabilize HCS 19.
Screening CCn1c(=N)n(CC(=O)c2ccc(Br)s2)c2ccccc21 returned Tb hexokinase inactive, Rad51 HR inh inactive, b-catenin transl inactive and Dynein transport inactive.
`CCN(CC)c1ccc2c(c1)OC(N)=C(C#N)C2c1cccnc1` (stereo unspecified) gave Tb hexokinase inactive, Rad51 HR inh inactive, b-catenin transl 65.4, Dynein transport inactive and MT stabilize HCS 20.3.
`COC(=O)c1ccc(C)c(NS(=O)(=O)c2ccc(C)c([N+](=O)[O-])c2)c1` gave Tb hexokinase inactive, Rad51 HR inh inactive, b-catenin transl inactive, Dynein transport inactive and MT stabilize HCS inactive.
`CCN1CCc2nc(NC(=O)c3ccccc3)sc2C1` gave Tb hexokinase inactive, b-catenin transl inactive, Dynein transport inactive and MT stabilize HCS inactive.
For Cc1ccc(C(=O)/C=C/Nc2ccc([N+](=O)[O-])cc2Br)cc1 the results were Tb hexokinase inactive, Rad51 HR inh inactive, b-catenin transl inactive, Dynein transport inactive and MT stabilize HCS inactive.
For C=CCn1c(C)cc(C2=NNC(=NCc3ccccc3)SC2)c1C the results were Tb hexokinase inactive, Rad51 HR inh inactive, b-catenin transl inactive, Dynein transport inactive and MT stabilize HCS 15.
For O=C(c1cc([N+](=O)[O-])ccc1N1CCCCC1)N1CCc2ccccc21 the results were Tb hexokinase inactive, Rad51 HR inh inactive, b-catenin transl inactive, Dynein transport inactive and MT stabilize HCS 17.3.
`Cc1nc2ccccc2c2oc(C(=O)NC3CC3)cc12` gave Tb hexokinase inactive, Rad51 HR inh inactive, Dynein transport inactive and MT stabilize HCS inactive.
Screening Cn1c(-c2ccc3c(c2)OCO3)cnc1NCc1ccccc1 returned Tb hexokinase inactive, Rad51 HR inh inactive, b-catenin transl inactive, Dynein transport inactive and MT stabilize HCS 20.
COc1ccc(Cn2c(=O)c3[nH]cnc3n(-c3ccccc3C)c2=O)cc1 was read as Tb hexokinase inactive, b-catenin transl 73 and Dynein transport inactive.
`O=[N+]([O-])/C=C/c1c(OCc2ccccc2)ccc2ccccc12` gave Tb hexokinase inactive, Rad51 HR inh inactive, b-catenin transl inactive, Dynein transport inactive and MT stabilize HCS inactive.
`CCC(C)n1c(SCC(=O)Nc2cc(C)on2)nc2ccccc2c1=O` (stereo unspecified) gave Tb hexokinase inactive, Rad51 HR inh inactive, b-catenin transl inactive, Dynein transport inactive and MT stabilize HCS 38.6.
For N#C/C(C(N)=O)=C1/SC=C(c2ccccc2)N1c1ccccc1 the results were Tb hexokinase inactive, Rad51 HR inh inactive, b-catenin transl inactive and Dynein transport inactive.
Screening Cn1c(N)c(N=O)c(=O)n(C)c1=O returned Tb hexokinase inactive, b-catenin transl inactive and Dynein transport inactive.
For CCOc1ccc2nc(NC(=O)COC)sc2c1 the results were Tb hexokinase inactive, Rad51 HR inh inactive, b-catenin transl inactive, Dynein transport inactive and MT stabilize HCS inactive.
Screening O=c1c2c3c(sc2nc(NCCO)n1Cc1ccco1)CCCCC3 returned Tb hexokinase inactive, Rad51 HR inh inactive, b-catenin transl inactive, Dynein transport inactive and MT stabilize HCS inactive.
CCOC(=O)c1ccc(CNC(=O)CCC(=O)O)cc1 was read as Tb hexokinase inactive, Rad51 HR inh inactive, b-catenin transl inactive, Dynein transport inactive and MT stabilize HCS inactive.
For Cc1ccc(C)c(S(=O)(=O)ON2C(=O)c3ccccc3C2=O)c1 the results were Tb hexokinase inactive, Rad51 HR inh inactive, b-catenin transl inactive, Dynein transport -3.6 and MT stabilize HCS inactive.
Screening CCOC(=O)C1=C(C)N=C2SC=C(C)N2C1c1ccc(OC)cc1 (stereo unspecified) returned Tb hexokinase inactive, Rad51 HR inh inactive, b-catenin transl inactive, Dynein transport inactive and MT stabilize HCS 12.
Cc1ccc(C(=O)c2cc([N+](=O)[O-])ccc2N2CCCCC2)c(C)c1 was read as Tb hexokinase inactive, b-catenin transl 58.8, Dynein transport inactive and MT stabilize HCS inactive.
